Data reported in ChEMBL document CHEMBL2151038, “Synthesis, characterization and biological evaluation of some novel 2,4-thiazolidinediones as potential cytotoxic, antimicrobial and antihyperglycemic agents” (Bioorg Med Chem Lett, 2012).
Values after ≈ are worked out from the molar mass of the structure shown.

How the values were obtained:
Escherichia coli = assay: Antibacterial activity against Escherichia coli NCIM 2065 after 24 hrs by NCCLS agar well diffusion method; assay type: functional; details: NCIM 2065, 24 h
Outline: (§1)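 Nutrient agar seeded with 0.1 mL bacterial suspension (10⁵ CFU/mL in 0.85% saline). 6 mm wells filled with 0.1 mL compound. Plates in triplicate, 37 ± 0.5 °C for 24 h. MIC = lowest concentration giving complete growth inhibition.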

Penicillium chrysogenum = assay: Antifungal activity against Penicillium chrysogenum NCIM 738 after 48 hrs by NCCLS agar well diffusion method; assay type: functional; details: NCIM 738, 48 h
Outline: (§2)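 Spore suspensions in sterile distilled water adjusted to 10⁶ CFU/mL, 0.1 mL spread on potato-dextrose agar. 6 mm wells received 0.1 mL compound in 1% DMSO (final 16–512 µg/mL). Controls: 1% DMSO and ketoconazole (16 µg/mL). Triplicate plates, 48 h at 28 ± 0.2 °C. MIC = lowest concentration completely inhibiting growth.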

Aspergillus oryzae = assay: Antifungal activity against Aspergillus oryzae NCIM 643 after 48 hrs by NCCLS agar well diffusion method; assay type: functional; details: NCIM 643, 48 h; outline: as §2
Micrococcus luteus = assay: Antibacterial activity against Micrococcus luteus NCIM 2155 after 24 hrs by NCCLS agar well diffusion method; assay type: functional; details: NCIM 2155, 24 h; outline: as §1
Rattus norvegicus [1] = assay: Antihyperglycemic activity in streptozotocin-induced type 2 diabetic Wistar albino rat assessed as reduction in plasma glucose level at 10 mg/kg, po by glucometer; assay type: functional
Outline: (§3)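 Wistar albino rats of either sex, 150–200 g, fasted 16 h. Diabetes induced by nicotinamide 150 mg/kg, then STZ 65 mg/kg in citrate buffer pH 4.5. Glucose confirmed after 48 h. Groups of six. Oral dosing as 0.25% sodium CMC suspension at 10, 30 or 50 mg/kg. Rosiglitazone was the reference. Retro-orbital plasma glucose measured by glucometer before dosing and at 1, 2, 4, 6, 8, 12 and 24 h. Results as mean ± SEM, compared by ANOVA, t-test and Dunnett's test.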

Bacillus pumilus = assay: Antibacterial activity against Bacillus pumilus NCIM 2327 after 24 hrs by NCCLS agar well diffusion method; assay type: functional; details: NCIM 2327, 24 h; outline: as §1
Proteus vulgaris = assay: Antibacterial activity against Proteus vulgaris NCIM 2813 after 24 hrs by NCCLS agar well diffusion method; assay type: functional; details: NCIM 2813, 24 h; outline: as §1
Bacillus subtilis = assay: Antibacterial activity against Bacillus subtilis NCIM 2063 after 24 hrs by NCCLS agar well diffusion method; assay type: functional; details: NCIM 2063, 24 h; outline: as §1
Rattus norvegicus [2] = assay: Antihyperglycemic activity in streptozotocin-induced type 2 diabetic Wistar albino rat assessed as reduction in plasma glucose level at 30 mg/kg, po by glucometer; assay type: functional; outline: as §3
[3] = Toxicity in mouse assessed as changes in vital functions; assay type: organism-based; details: in vivo
Aspergillus niger = assay: Antifungal activity against Aspergillus niger NCIM 548 after 48 hrs by NCCLS agar well diffusion method; assay type: functional; details: NCIM 548, 48 h; outline: as §2
Klebsiella pneumoniae = assay: Antibacterial activity against Klebsiella pneumoniae NCIM 5082 after 24 hrs by NCCLS agar well diffusion method; assay type: functional; details: NCIM 5082, 24 h; outline: as §1
Pseudomonas aeruginosa = assay: Antibacterial activity against Pseudomonas aeruginosa NCIM 2036 after 24 hrs by NCCLS agar well diffusion method; assay type: functional; details: NCIM 2036, 24 h; outline: as §1
Staphylococcus aureus = assay: Antibacterial activity against Staphylococcus aureus NCIM 2079 after 24 hrs by NCCLS agar well diffusion method; assay type: functional; details: NCIM 2079, 24 h; outline: as §1
Rattus norvegicus [4] = assay: Antihyperglycemic activity in streptozotocin-induced type 2 diabetic Wistar albino rat assessed as reduction in plasma glucose level at 50 mg/kg, po by glucometer; assay type: functional; outline: as §3
Candida albicans = assay: Antifungal activity against Candida albicans NCIM 3102 after 48 hrs by NCCLS agar well diffusion method; assay type: functional; details: NCIM 3102, 48 h; outline: as §2
Rattus norvegicus [5] = assay: Antihyperglycemic activity in po dosed streptozotocin-induced type 2 diabetic Wistar albino rat assessed as reduction in plasma glucose level by glucometer; assay type: functional, organism-based; outline: as §3
Artemia salina = assay: Cytotoxicity in brine shrimps larvae assessed as mortality after 24 hrs; assay type: functional; details: read-out: ED50 (the source's name)
Outline: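 Artemia salina nauplii hatched 38 h under constant aeration in sterile brine (sea salt 38 g/L, pH 8.5 with 1 N NaOH). Ten nauplii per vial were exposed to a range of compound concentrations at 37 °C for 24 h under incandescent light, alongside vehicle-treated controls. Survivors were counted, % lethality was taken from mean survivors versus control, and ED50 came from probit analysis.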

Row | Structure (SMILES) | MIC (Escherichia coli) [µg/mL] | MIC (Penicillium chrysogenum) [µg/mL] | MIC (Aspergillus oryzae) [µg/mL] | MIC (Micrococcus luteus) [µg/mL] | Activity (Rattus norvegicus [1]) [mg/dL] | MIC (Bacillus pumilus) [µg/mL] | MIC (Proteus vulgaris) [µg/mL] | MIC (Bacillus subtilis) [µg/mL] | Activity (Rattus norvegicus [2]) [mg/dL] | MTD [3] [mg/kg] | MIC (Aspergillus niger) [µg/mL] | MIC (Klebsiella pneumoniae) [µg/mL] | MIC (Pseudomonas aeruginosa) [µg/mL] | MIC (Staphylococcus aureus) [µg/mL] | Activity (Rattus norvegicus [4]) [mg/dL] | MIC (Candida albicans) [µg/mL] | Activity (Rattus norvegicus [5]) | EC50 (Artemia salina) [µg/mL]
1 | O=C1NC(=O)/C(=C/c2ccc(/C=C/C(=O)c3cccc(Cl)c3)cc2)S1 | 64 (≈ 173 µM) | 64 (≈ 173 µM) | 64 (≈ 173 µM) | 64 (≈ 173 µM) | 11.71 | 64 (≈ 173 µM) | 32 (≈ 86.5 µM) | 64 (≈ 173 µM) | 15.42 | 2000 | 64 (≈ 173 µM) | 64 (≈ 173 µM) | 32 (≈ 86.5 µM) | 64 (≈ 173 µM) | 21.83 | 128 (≈ 346 µM) | Dose-dependent effect | 24.8 (≈ 67.1 µM)
2 | COc1cc([C@@H]2c3cc4c(cc3[C@H](O)[C@H]3COC(=O)[C@H]23)OCO4)cc(OC)c1OC [PODOFILOX] |  |  |  |  |  |  |  |  |  |  |  |  |  |  |  |  |  | 3.61 (≈ 8.71 µM)
3 | O=C1NC(=O)/C(=C/c2ccc(/C=C/C(=O)c3ccccc3O)cc2)S1 | 256 (≈ 729 µM) | 512 (≈ 1460 µM) | 512 (≈ 1460 µM) | 512 (≈ 1460 µM) |  | 512 (≈ 1460 µM) | 512 (≈ 1460 µM) | 512 (≈ 1460 µM) |  | 2000 | 512 (≈ 1460 µM) | 512 (≈ 1460 µM) | 256 (≈ 729 µM) | 256 (≈ 729 µM) | 14.44 | 512 (≈ 1460 µM) | Dose-dependent effect | 41.4 (≈ 118 µM)
4 | O=C1NC(=O)/C(=C/c2ccc(/C=C/C(=O)c3cccc([N+](=O)[O-])c3)cc2)S1 | 128 (≈ 337 µM) | 256 (≈ 673 µM) | 128 (≈ 337 µM) | 256 (≈ 673 µM) | 11.18 | 256 (≈ 673 µM) | 512 (≈ 1350 µM) | 256 (≈ 673 µM) | 14.72 | 2000 | 256 (≈ 673 µM) | 256 (≈ 673 µM) | 128 (≈ 337 µM) | 128 (≈ 337 µM) | 16.56 | 512 (≈ 1350 µM) | Dose-dependent effect | 56.1 (≈ 147 µM)
5 | O=C1NC(=O)/C(=C/c2ccc(/C=C/C(=O)c3cccnc3)cc2)S1 | 128 (≈ 381 µM) | 256 (≈ 761 µM) | 128 (≈ 381 µM) | 128 (≈ 381 µM) | 19.04 | 128 (≈ 381 µM) | 256 (≈ 761 µM) | 128 (≈ 381 µM) | 27.86 | 2000 | 256 (≈ 761 µM) | 128 (≈ 381 µM) | 128 (≈ 381 µM) | 128 (≈ 381 µM) | 31.81 | 128 (≈ 381 µM) | Dose-dependent effect | 31.4 (≈ 93.4 µM)
6 | O=C1NC(=O)/C(=C/c2ccc(/C=C/C(=O)c3ccc(Cl)cc3)cc2)S1 | 32 (≈ 86.5 µM) | 64 (≈ 173 µM) | 64 (≈ 173 µM) | 64 (≈ 173 µM) | 26.74 | 16 (≈ 43.3 µM) | 32 (≈ 86.5 µM) | 32 (≈ 86.5 µM) | 32.38 | 2000 | 64 (≈ 173 µM) | 16 (≈ 43.3 µM) | 32 (≈ 86.5 µM) | 32 (≈ 86.5 µM) | 36.17 | 64 (≈ 173 µM) | Dose-dependent effect | 12.1 (≈ 32.6 µM)
7 | O=C1NC(=O)/C(=C/c2ccc(/C=C/C(=O)c3cc(O)ccc3O)cc2)S1 | 256 (≈ 697 µM) | 128 (≈ 348 µM) | 256 (≈ 697 µM) | 512 (≈ 1390 µM) | 30.74 | 256 (≈ 697 µM) | 512 (≈ 1390 µM) | 512 (≈ 1390 µM) | 38.86 | 2000 | 256 (≈ 697 µM) | 256 (≈ 697 µM) | 512 (≈ 1390 µM) | 256 (≈ 697 µM) | 47.73 | 128 (≈ 348 µM) | Dose-dependent effect | 46.7 (≈ 127 µM)
